Experimental data reported in ChEMBL document CHEMBL2321771, “Inhibition of Ebola Virus Infection: Identification of Niemann-Pick C1 as the Target by Optimization of a Chemical Probe” (ACS Med Chem Lett, 2013).
Calls of active or inactive are those of the source. The rule behind the calls is not given here.

What was measured:
[1] = biological target: T1, NPC intracellular cholesterol transporter 1 (Mus musculus) (UniProt O35604); assay: Inhibition of mouse NPC1 interaction to Ebola virus GP expressed in LE/LY membrane of CHO cells by immunoblotting; type: cell-based
T1 sequence (whole entry): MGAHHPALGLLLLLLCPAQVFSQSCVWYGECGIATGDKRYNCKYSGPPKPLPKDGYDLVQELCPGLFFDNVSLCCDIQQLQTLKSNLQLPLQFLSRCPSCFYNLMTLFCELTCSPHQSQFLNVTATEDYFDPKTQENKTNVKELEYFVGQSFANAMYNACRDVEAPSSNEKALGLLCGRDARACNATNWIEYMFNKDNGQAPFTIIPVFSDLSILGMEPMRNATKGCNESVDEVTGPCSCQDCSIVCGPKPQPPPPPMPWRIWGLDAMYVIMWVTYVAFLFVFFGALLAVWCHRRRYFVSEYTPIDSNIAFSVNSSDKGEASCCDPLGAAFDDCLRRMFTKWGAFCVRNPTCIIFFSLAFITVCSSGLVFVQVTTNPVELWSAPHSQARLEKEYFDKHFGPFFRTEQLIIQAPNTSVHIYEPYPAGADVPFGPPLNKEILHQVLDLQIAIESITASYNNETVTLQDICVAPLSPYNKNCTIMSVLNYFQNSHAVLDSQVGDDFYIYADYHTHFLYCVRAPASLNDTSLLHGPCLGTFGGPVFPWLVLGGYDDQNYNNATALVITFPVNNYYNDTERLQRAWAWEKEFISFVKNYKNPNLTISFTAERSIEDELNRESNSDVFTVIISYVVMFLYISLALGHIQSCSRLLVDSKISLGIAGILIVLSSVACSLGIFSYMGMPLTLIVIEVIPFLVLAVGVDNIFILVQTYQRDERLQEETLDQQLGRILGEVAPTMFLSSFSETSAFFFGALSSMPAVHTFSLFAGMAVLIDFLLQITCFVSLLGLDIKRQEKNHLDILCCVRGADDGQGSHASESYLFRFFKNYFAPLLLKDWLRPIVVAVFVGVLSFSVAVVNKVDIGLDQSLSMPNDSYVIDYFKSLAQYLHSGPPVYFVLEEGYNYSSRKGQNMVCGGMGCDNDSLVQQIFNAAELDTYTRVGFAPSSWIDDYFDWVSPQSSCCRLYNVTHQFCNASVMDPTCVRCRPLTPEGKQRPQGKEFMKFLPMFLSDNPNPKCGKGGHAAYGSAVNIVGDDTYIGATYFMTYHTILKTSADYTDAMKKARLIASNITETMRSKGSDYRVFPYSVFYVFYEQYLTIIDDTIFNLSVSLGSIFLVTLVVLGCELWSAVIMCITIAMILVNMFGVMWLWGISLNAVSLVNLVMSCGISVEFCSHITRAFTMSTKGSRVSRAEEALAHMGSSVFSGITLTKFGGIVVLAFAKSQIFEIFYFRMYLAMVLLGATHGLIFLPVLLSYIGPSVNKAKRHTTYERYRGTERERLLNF
Outline: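 Late endosome/lysosome membranes from NPC1-null CHO cells, or the same cells stably expressing mouse NPC1, were immobilized on ELISA plates. They were incubated with protease-cleaved Ebola GP in the presence of test compound at specified concentrations. After washing off unbound GP, membranes were solubilized in NP40 and bound GP was detected by GP1-antibody immunoblot. Results are representative of six experiments.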

[2] = biological target: T2, NPC intracellular cholesterol transporter 1 (Homo sapiens) (UniProt O15118); assay: Binding affinity to human NPC1 expressed in LE/LY membrane of CHO cells at 25 uM by immunoblotting; type: cell membranes
T2 sequence (whole entry): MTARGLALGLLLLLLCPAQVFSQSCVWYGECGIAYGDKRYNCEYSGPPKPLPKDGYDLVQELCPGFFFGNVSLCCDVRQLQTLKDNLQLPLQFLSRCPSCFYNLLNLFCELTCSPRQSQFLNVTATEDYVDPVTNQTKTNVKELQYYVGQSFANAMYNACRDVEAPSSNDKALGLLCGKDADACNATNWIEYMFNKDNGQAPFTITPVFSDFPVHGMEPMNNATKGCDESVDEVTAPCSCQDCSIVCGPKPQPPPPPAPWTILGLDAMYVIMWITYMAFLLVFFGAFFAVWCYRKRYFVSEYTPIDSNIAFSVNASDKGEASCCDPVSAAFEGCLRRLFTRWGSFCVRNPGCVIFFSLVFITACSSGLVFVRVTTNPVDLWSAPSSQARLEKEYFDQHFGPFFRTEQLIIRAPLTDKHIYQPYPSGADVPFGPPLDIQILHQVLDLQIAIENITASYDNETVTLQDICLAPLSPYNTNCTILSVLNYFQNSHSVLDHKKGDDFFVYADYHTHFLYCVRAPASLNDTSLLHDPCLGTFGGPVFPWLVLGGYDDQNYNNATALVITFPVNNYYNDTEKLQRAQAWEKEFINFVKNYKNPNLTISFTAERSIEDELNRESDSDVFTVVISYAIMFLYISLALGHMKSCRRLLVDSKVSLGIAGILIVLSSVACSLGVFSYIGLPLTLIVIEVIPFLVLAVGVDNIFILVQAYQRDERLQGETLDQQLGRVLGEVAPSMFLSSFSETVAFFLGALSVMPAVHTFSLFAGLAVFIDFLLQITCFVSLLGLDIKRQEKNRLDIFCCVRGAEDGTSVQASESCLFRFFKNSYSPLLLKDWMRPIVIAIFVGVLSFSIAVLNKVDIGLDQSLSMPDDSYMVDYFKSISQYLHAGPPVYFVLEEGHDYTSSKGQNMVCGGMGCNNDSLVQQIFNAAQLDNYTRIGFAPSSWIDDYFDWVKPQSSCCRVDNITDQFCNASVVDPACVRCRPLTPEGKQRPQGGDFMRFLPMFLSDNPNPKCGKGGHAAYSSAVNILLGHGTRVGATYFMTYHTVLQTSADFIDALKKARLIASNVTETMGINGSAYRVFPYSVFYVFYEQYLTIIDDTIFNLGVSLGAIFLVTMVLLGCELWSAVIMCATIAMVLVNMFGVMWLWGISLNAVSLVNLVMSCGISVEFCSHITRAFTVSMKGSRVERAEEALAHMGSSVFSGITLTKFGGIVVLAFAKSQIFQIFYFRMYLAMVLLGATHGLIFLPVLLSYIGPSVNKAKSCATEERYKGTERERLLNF
Outline: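 Purified late endosome/lysosome membranes came from NPC1-null CHO cells and CHO cells overexpressing human NPC1. […] Cross-linked proteins were click-labelled with Alexa Fluor 488 azide and detected by anti-Alexa 488 immunoblot. NPC1 was confirmed by anti-NPC1 immunoprecipitation and immunoblot.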

[3] = system: Vesicular stomatitis virus; assay: Antiviral activity against Vesicular stomatitis virus by cell based luciferase reporter gene assay; type: functional, organism-based
Lassa virus = assay: Antiviral activity against Lassa virus by cell based luciferase reporter gene assay; type: functional, organism-based; settings: Mammarenavirus lassaense
Ebolavirus = assay: Antiviral activity against Ebola virus by cell based luciferase reporter gene assay; type: functional, Ebola virus sp.; settings: Orthoebolavirus

Row | SMILES | inhibition [1] | Activity [2] | inhibition [3] | inhibition (Lassa virus) | IC50 (Ebolavirus) [nM]
1 | C#Cc1ccc(COc2ccc(N=[N+]=[N-])cc2CN2CCN(C(=O)CNC(=O)CC34CC5CC(CC(C5)C3)C4)CC2)cc1 | Active | Active | – | – | –
2 | COC(=O)c1ccc(COc2ccccc2CN2CCN(C(=O)CNC(=O)CC34CC5CC(CC(C5)C3)C4)CC2)cc1 | Active | – | inactive | inactive | 20
